{"source": "ChEMBL document CHEMBL3526035", "about": "“Role of the intestinal peptide transporter PEPT1 in oseltamivir absorption: in vitro and in vivo studies” (Drug Metab Dispos, 2012)", "type_in_all_cases": "ADME, cell-based, Cricetulus griseus", "key": {"[1]": {"experiment": "Drug uptake in CHOK1 cells at 100 uM at pH 4 to 8 after 10 mins by HPLC coupled with radiodetection analysis", "settings": "chinese hamster, cho-k1, pH 4, 10 min; call rule not given here", "in_short": "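[14C]oseltamivir at 100 μM incubated with CHO-K1 cells for 10 min at 37°C in KH buffer over pH 4-8, with pH readjusted after compound addition. Washed cells were lysed in Triton X-100, radioactivity counted and normalised to protein. Three independent experiments, each run in triplicate.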"}, "[2]": {"experiment": "Drug uptake in CHOK1 cells expressing human PEPT1 at 100 uM after 10 mins by HPLC coupled with radiodetection analysis in presence of PEPT1 inhibitor valacyclovir", "settings": "chinese hamster, cho-k1, 10 min", "in_short": "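CHO-PEPT1 and parental CHO-K1 cells were washed in KH/MES buffer, then incubated 10 min at 37°C, pH 6, with 100 µM [14C]oseltamivir alone or with 20 mM of the inhibitor. The pH was readjusted after additions. Uptake was quenched with ice-cold PBS-BSA and cells were washed and lysed in 1% Triton X-100. Lysate radioactivity was normalized to BCA protein. Three experiments on separate days, triplicate wells.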"}, "[3]": {"experiment": "Drug uptake in CHOK1 cells at 100 uM at 4 degC after 10 mins by HPLC coupled with radiodetection analysis", "settings": "chinese hamster, cho-k1, 10 min", "in_short": "(§1)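 CHO-K1 cells held in KH buffer at pH 6. Incubated 10 min with [14C]oseltamivir at 100 μM, either with 20 mM Trp-Gly, valacyclovir or cefadroxil, or at 4°C (on ice) against 37°C. Quenched with ice-cold PBS-0.2% BSA, washed, lysed in 1% Triton X-100 at 60°C. Lysate counted by scintillation and normalised to BCA protein. Three experiments, each point in triplicate.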"}, "[4]": {"experiment": "Drug uptake in CHOK1 cells expressing human PEPT1 at 100 uM at pH 4 to 8 after 10 mins by HPLC coupled with radiodetection analysis", "settings": "chinese hamster, cho-k1, pH 4, 10 min", "in_short": "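pH series from 4 to 8: CHO-PEPT1 and CHO-K1 cells were exposed to 100 µM [14C]oseltamivir (or 2 µM [3H]Gly-Sar) in KH/MES buffer, with pH readjusted after substrate addition, for 10 min at 37°C. Then quench in ice-cold PBS-BSA, Triton X-100 lysis and scintillation counting normalized to protein. Three independent experiments.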"}, "[5]": {"experiment": "Drug uptake in CHOK1 cells at 100 uM after 10 mins by HPLC coupled with radiodetection analysis in presence of PEPT1 inhibitor Trp-Gly", "settings": "chinese hamster, cho-k1, 10 min", "in_short": "as §1"}, "[6]": {"experiment": "Drug uptake in CHOK1 cells expressing human PEPT1 at 100 uM at 4 degC after 10 mins by HPLC coupled with radiodetection analysis", "settings": "chinese hamster, cho-k1, 10 min", "in_short": "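100 µM [14C]oseltamivir was incubated with CHO-PEPT1 and CHO-K1 cells for 10 min in KH/MES buffer pH 6, on ice (4°C) or on a 37°C block. Uptake was stopped with ice-cold PBS-BSA, cells were washed and lysed in Triton X-100, and radioactivity was counted per mg protein (BCA). Three independent experiments.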"}}, "data": [{"smiles": "CCOC(=O)C1=C[C@@H](OC(CC)CC)[C@H](NC(C)=O)[C@@H](N)C1", "note": "[OSELTAMIVIR]", "values": [{"measurement": "Drug uptake", "setting": "[1]", "value": "Active"}, {"measurement": "Drug uptake", "setting": "[2]", "value": "Not Active"}, {"measurement": "Drug uptake", "setting": "[3]", "value": "Not Active"}, {"measurement": "Drug uptake", "setting": "[4]", "value": "Active"}, {"measurement": "Drug uptake", "setting": "[5]", "value": "Not Active"}, {"measurement": "Drug uptake", "setting": "[6]", "value": "Not Active"}]}]}
